Source: PubChem BioAssay
KLK5 inh – blocks human kallikrein 5 protease activity; inhibition, % at 5 µM; recombinant hK5, fluorogenic AMC substrate cleavage; 0.59% of 210,000 active; Q9Y337;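 active = inhibition of 40% or more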
FXIIa inh 1536 – blocks human coagulation factor XIIa protease activity; P00748; purified FXIIa, Boc-QGR-AMC fluorogenic substrate, 2 h; inhibition, % at 5 µM; 0.3% of 220,000 active; in the data active = inhibition above about 40%
Thrombin inh – blocks human thrombin protease activity; inhibition, % at 5 µM; P00734; alpha-thrombin, Boc-VPR-AMC fluorogenic substrate cleavage; AID 1046; 0.26% of 220,000 active;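 active = inhibition at or above 40%; inactive = inhibition below 40%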
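Material: human alpha-thrombin protein; Also added: Boc-VPR-AMC substrate, 15 µM final; Timing: enzyme reaction carried out at room temperature; Signal: fluorescence, ex 355 nm, em 460 nm; Measure: % inhibition of thrombin; Controls: enzyme without compound as high, wells lacking enzyme as low.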
Lipid droplet – modulators of hepatic lipid droplet formation; inhibition, % at 6.5 µM; AML12 mouse hepatocytes, oleate lipid droplets, BODIPY imaging; 0.4% of 240,000 active;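 active = lipid droplet intensity inhibited by at least 50%, with more than 500 cells counted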
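Assay system: AML12 hepatocytes (mouse); Probe or stimulus: oleic acid at 100 µM to induce lipid droplet formation; Dosing: compound at 6.5 µM only; Schedule: compound with oleate, overnight; Detection: fluorescence imaging, 20x objective, two fields per well; Measure: % inhibition of lipid droplet signal.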
FXIa inh 1536 – factor XIa (human) inhibition. P03951. purified FXIa, Boc-Glu-Ala-Arg-AMC fluorogenic substrate. inhibition, % at 5 µM. 0.14% of 220,000 active;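 active = inhibition of at least 40%; inactive = inhibition below 40%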;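 note: fluorescence of freed AMC excited at 355 nm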
Target sequence (P03951 19-387 limits assumed): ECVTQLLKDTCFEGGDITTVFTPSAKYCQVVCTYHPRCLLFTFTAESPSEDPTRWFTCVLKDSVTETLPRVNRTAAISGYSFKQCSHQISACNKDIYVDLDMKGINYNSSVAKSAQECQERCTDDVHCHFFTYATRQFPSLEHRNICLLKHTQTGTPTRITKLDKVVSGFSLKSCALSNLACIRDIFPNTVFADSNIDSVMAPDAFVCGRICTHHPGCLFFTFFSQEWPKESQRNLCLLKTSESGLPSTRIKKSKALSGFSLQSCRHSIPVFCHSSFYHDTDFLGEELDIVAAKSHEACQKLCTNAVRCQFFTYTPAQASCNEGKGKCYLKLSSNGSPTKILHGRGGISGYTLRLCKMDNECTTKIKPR
Target sequence (P03951 388-625 limits assumed): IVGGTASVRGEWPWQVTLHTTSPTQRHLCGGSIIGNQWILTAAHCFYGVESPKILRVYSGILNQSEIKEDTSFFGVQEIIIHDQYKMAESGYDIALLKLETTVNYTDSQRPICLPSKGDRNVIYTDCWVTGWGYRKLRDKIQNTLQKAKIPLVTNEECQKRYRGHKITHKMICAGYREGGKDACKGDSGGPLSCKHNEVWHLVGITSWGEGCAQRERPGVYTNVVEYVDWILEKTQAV
Biofilm kill mix – mixtures killing C. albicans biofilm; C. albicans biofilm persisters + clotrimazole, fluorescence viability; primary screen in compound mixtures of four per well; inhibition, % at 7.6 µM; 0.02% of 120,000 active; AID 1242;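 active = inhibition above 30.3% in the primary screen of four-compound pools, then above 30% when the compound was retested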;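 note: compounds exposed to preformed 24 h biofilms for 48 h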
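System: C. albicans CAF4-2 wild-type biofilms; Medium: RPMI/MOPS medium, pH 7.0; Reagent: Clotrimazole, 50 µg/mL; Times: biofilm formation 24 h, compound exposure 48 h, 37 °C; Detection: 2-h Alamar Blue fluorescence, 535/590 nm excitation/emission; Evaluation: percent inhibition of biofilm viability.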
Each line names hits and unclear results; the compound was inactive in the other large screens. Shown are actives, neighbours in structure and some others; about 1.1% of the full set was active somewhere.

O=C1OC(Nc2ccc(F)c([N+](=O)[O-])c2)c2ccccc21 (stereo not drawn)	Thrombin inh 50.3, FXIa inh 1536 43.9
CCC(C)(C(=O)NC1CCCCC1)N(Cc1ccco1)C(=O)c1ccccn1 (stereo not drawn)	FXIIa inh 1536 54 (no result: Biofilm kill mix)
O=C(CN1C(=O)C2C3CC(C(Br)C3Br)C2C1=O)N1CCN(Cc2ccccc2)CC1 (stereo not drawn)	none
COc1ccc(Br)cc1C(=O)Nc1cccc(NC(=O)c2ccco2)c1	none (no result: Lipid droplet, Biofilm kill mix)
CC1(C)CC(=O)C=C(NNC(=O)c2ccccc2O)C1	FXIIa inh 1536 60 (no result: Lipid droplet, Biofilm kill mix)
Cc1ccc(NC(=O)C2CCCN(C(=O)NCc3ccccc3)C2)c(C)c1 (stereo not drawn)	none (no result: KLK5 inh, FXIIa inh 1536, Thrombin inh, FXIa inh 1536, Biofilm kill mix)
Cc1ccc(-c2cn(-c3ccccc3)c(SCC(N)=O)n2)cc1C	none
CCn1c(SCC(=O)N2CCCCC2)nc(O)cc1=O	FXIIa inh 1536 44.2 (no result: Lipid droplet, Biofilm kill mix)
COc1cc(CNC(C)(C)CO)ccc1OCC(=O)Nc1ccc(Br)cc1	KLK5 inh 42 (no result: Lipid droplet, Biofilm kill mix)
Cc1[nH][nH]c(=O)c1C(c1cc([N+](=O)[O-])ccc1O)c1c(C)[nH][nH]c1=O	KLK5 inh 57
CCOc1ccc(NC(=O)C2CCN(S(=O)(=O)c3ccc4c(c3)C(C)(C)C(=O)N4C)CC2)cc1	none (no result: KLK5 inh, FXIIa inh 1536, Thrombin inh, FXIa inh 1536, Biofilm kill mix)
CC1(C)CC(=O)C2=C(C1)N(Cc1ccccc1)C(=O)C2(NC(=O)C(C)(C)C)C(F)(F)F (stereo not drawn)	KLK5 inh 53.4 (no result: Lipid droplet, Biofilm kill mix)
COc1ccc(S(=O)(=O)N2CCOCC2)cc1NC(=O)COC(=O)c1ccc(C)s1	Thrombin inh 73
NC(=O)C1(N2CCCCC2)CCN(Cc2ccc(F)cc2)CC1	KLK5 inh 48.7 (no result: Biofilm kill mix)
CC(C)C(NC(=O)CC12CC3CC(CC(C3)C1)C2)C(=O)O (stereo not drawn)	FXIIa inh 1536 47 (no result: Lipid droplet, Biofilm kill mix)
CS(=O)(=O)N1CCN(Cc2ccc([N+](=O)[O-])cc2)CC1	KLK5 inh 51
Cc1cc(-c2ccco2)n(CC(=O)O)n1	KLK5 inh 115 (no result: Biofilm kill mix)
CC(=O)c1sc(NC(=O)COc2ccc(Cl)cc2Cl)nc1C	none
O=C(Nc1ccc(-c2nc3ncccc3o2)cc1)c1ccc(Br)o1	Lipid droplet 56 (no result: Biofilm kill mix)
CC(C)c1ccccc1NC(=S)NCCCn1ccnc1	none
N#C/C(=C/c1ccc(N2CCCCC2)cc1)c1cccc(F)c1	none
O=C(c1cc(Cl)nc2ccccc12)N1CCc2ccccc2C1	FXIa inh 1536 42
Cc1cccc2sc(NS(=O)(=O)c3ccccc3)nc12	none (no result: KLK5 inh, FXIIa inh 1536, Thrombin inh, FXIa inh 1536, Biofilm kill mix)
O=C(OCC(=O)N1CCc2ccccc21)c1ccccc1	none (no result: Lipid droplet, Biofilm kill mix)
O=C(CS(=O)(=O)c1ccc2ccccc2c1)Nc1ccccc1Cl	KLK5 inh 58
Cc1ccc(S(=O)(=O)NC(CC(C)C)C(=O)NCc2ccco2)cc1 (stereo not drawn)	KLK5 inh 45 (no result: Biofilm kill mix)
CCC(CO)[n+]1c(C)cc(/C=C2\Sc3ccccc3N2Cc2ccccc2)cc1C (stereo not drawn)	Biofilm kill mix 34.5
ClCC1CSC(=NC23CC4CC(CC(C4)C2)C3)O1 (stereo not drawn)	none
O=C(Nc1ccccc1)c1cccc(N2C(=O)CCC2=O)c1	KLK5 inh 63.5 (no result: Biofilm kill mix)
COc1cc(C(=O)NCCN2C(=O)S/C(=C\c3ccc(F)cc3)C2=O)ccc1OCC(=O)N1CCOCC1	none
O=C(COC(=O)c1n[nH]c2ccccc12)Nc1cccc(S(=O)(=O)N2CCOCC2)c1	Thrombin inh 65
CC[n+]1ccc(/C=C/c2ccc(N(C)C)cc2)c2ccccc21	Biofilm kill mix 35
CC(C)c1ccc(NC(=O)COc2ccccn2)cc1	Thrombin inh 89
CN(C)S(=O)(=O)c1cccc(C(=O)Nc2cc3c(cc2C(=O)O)OCCCO3)c1	none (no result: KLK5 inh, FXIIa inh 1536, Thrombin inh, FXIa inh 1536, Biofilm kill mix)
CCNC(=O)CC1C(=O)N(CC)C(=S)N1NC(=O)c1cccnc1 (stereo not drawn)	none
COc1cc2c3nnc(-c4ccc(F)cc4)c-3cn(Cc3cccc(F)c3)c2cc1OC	none
COc1cc(C(=O)Nc2nc(-c3ccc(F)cc3)cs2)ccc1OCC(=O)N1CCOCC1	Lipid droplet 61.4
COc1cc(C(=O)O)ccc1OCC(=O)N1CCOCC1	none (no result: Lipid droplet, Biofilm kill mix)
CCOc1ccc(C2CC(=O)N(Nc3ccc([N+](=O)[O-])cc3[N+](=O)[O-])C2=O)cc1 (stereo not drawn)	Thrombin inh 45
CCOc1ccc(OCC)c(NC(=O)C2CCCN(S(=O)(=O)c3cnc[nH]3)C2)c1 (stereo not drawn)	Thrombin inh 40 (no result: Lipid droplet, Biofilm kill mix)
CC(=O)c1sc(NC(=O)COc2ccc(Cl)cc2C)nc1C	KLK5 inh 59, FXIIa inh 1536 71
COc1cc(C(=O)Nc2nc(-c3ccc(C)cc3)cs2)ccc1OCC(=O)N1CCOCC1	Lipid droplet 88.2
O=C(NNc1cccc(Cl)c1)c1cccnc1Oc1ccccc1	none
Cc1cccc(C(=O)NNC2=CC(=O)CC(C)(C)C2)c1O	none
COC(=O)c1sc2cc([N+](=O)[O-])cc(SCC(C)C)c2c1N	Lipid droplet 56
Cc1ccc(NC(=O)CSc2nnc(COc3ccc(C#N)cc3)n2-c2ccccc2)cc1C	KLK5 inh 45 (no result: Lipid droplet, Biofilm kill mix)
Cc1ccc(S(=O)(=O)NCCNC(=O)CN2CCOCC2)cc1	none (no result: KLK5 inh, FXIIa inh 1536, Thrombin inh, FXIa inh 1536, Biofilm kill mix)
COc1cc(S(=O)(=O)N2CCOCC2)ccc1NC(=O)COC(=O)c1ccccn1	Thrombin inh 70 (no result: Biofilm kill mix)
Cc1ccc(C(=O)NCCN2CCNC2=O)cc1	KLK5 inh 44, FXIIa inh 1536 47
CCOC(=O)CSc1nnc(-c2ccc(OC)cc2)n1CC	KLK5 inh 78 (no result: Lipid droplet, Biofilm kill mix)
Cc1ccc(S(=O)(=O)Nc2ccc3c(c2)CCC3)cc1	none
Cn1ncc(Cl)c1C(=O)NCC1CCCO1 (stereo not drawn)	none (no result: KLK5 inh, FXIIa inh 1536, Thrombin inh, FXIa inh 1536, Biofilm kill mix)
CC(O)C1CCC2C3CC[C@H]4CC(O)CCC4(C)C3CC3(OCCO3)C12C (stereo partly drawn)	KLK5 inh 138 (no result: Biofilm kill mix)
N#Cc1cnn(Cc2ccc(Cl)cc2)c1N	FXIIa inh 1536 57.6 (no result: Biofilm kill mix)
CC(=O)NC1(C(F)(F)F)C(=O)N(Cc2ccccc2)C2=C1C(=O)CC(C)(C)C2 (stereo not drawn)	none (no result: Lipid droplet, Biofilm kill mix)
Clc1ccc(-n2cc(COCc3ccccc3)nn2)cc1	KLK5 inh 46 (no result: Lipid droplet)
COc1ccc(C2N3CC4(C)CN2CC(C)(C3)C4=O)cc1OC (stereo not drawn)	KLK5 inh 61.4 (no result: Lipid droplet, Biofilm kill mix)
Cc1cc(C(=O)Nc2ccc(N3CCOCC3)cc2)c2ccccc2n1	FXIIa inh 1536 44 (no result: Lipid droplet, Biofilm kill mix)
CCOC(=O)c1c(C)nc2sc3c(=O)n(-c4ccc(OC)cc4)nnc3c2c1-c1ccc(OC)cc1	KLK5 inh 45 (no result: Lipid droplet, Biofilm kill mix)
CCOC(=O)c1cc(-c2ccc(C)cc2)n(CC(=O)NCc2ccco2)c1C	KLK5 inh 54.2 (no result: Lipid droplet, Biofilm kill mix)
COCCCNC(=O)c1c(N)n(-c2ccc3c(c2)OCO3)c2nc3ccccc3nc12	KLK5 inh 104.6 (no result: Lipid droplet, Biofilm kill mix)
